Experimental data taken from ChEMBL document CHEMBL3526127, “Absorption, elimination, and metabolism of CS-1036, a novel α-amylase inhibitor in rats and monkeys, and the relationship between gastrointestinal distribution and suppression of glucose absorption” (Drug Metab Dispos, 2013).
Each block holds one compound with its values, some of them ahead of it.

What was measured:
[1] = Drug excretion in F344 rat urine at 1 mg/kg, po administered as single dose after 0 to 168 hrs by scintillation counting method; assay type: ADME, organism-based; set-up: dose 1 mg/kg, route oral; details: in vivo
Method in brief: (§1)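 Fasted F344 rats (152–156 g iv via tail vein; 154–159 g oral; n = 4) received [14C]-labelled drug at 1 mg/kg (41.9 µCi/kg). Animals were kept in metabolic cages; urine and feces were collected to 168 h, and expired CO2 was trapped in 2-aminoethanol/2-methoxyethanol (1:1) to 48 h. Samples were counted by liquid scintillation (feces homogenized). Results are % of dose, mean ± S.D.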

[2] = Drug excretion in bile duct cannulated F344 rat bile at 1 mg/kg, po administered as single dose after 0 to 48 hrs by scintillation counting method; assay type: ADME, organism-based; set-up: dose 1 mg/kg, route oral; details: in vivo
Method in brief: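 Common bile duct was cannulated under diethyl ether in fasted F344 rats. After recovery, [14C]-labelled drug (1 mg/kg, 41.9 µCi/kg) was given iv via tail vein or by oral gavage (n = 4). Rats were held in Bollman cages and bile was collected at 4°C over 0–48 h intervals. Bile was counted by liquid scintillation; % of dose.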

[3] = Drug excretion in F344 rat urine at 1 mg/kg, po administered as single dose after 24 hrs by scintillation counting method; assay type: ADME, organism-based; set-up: dose 1 mg/kg, route oral; details: in vivo
Method in brief: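 [14C]-labelled drug (1 mg/kg, 42.2 µCi/kg) was given orally to fasted F344 rats (164–168 g, n = 3). Urine and feces were collected to 24 h; feces were homogenized in 9 volumes of water, combusted and counted. Parent fraction came from the excreted radioactivity times the radio-HPLC (HILIC) peak-area ratio; mean ± S.D.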

[4] = Drug excretion in cynomolgus monkey feces at 3 mg/kg, iv administered as single dose after 0 to 336 hrs by scintillation counting method; assay type: ADME, organism-based, Macaca fascicularis; set-up: dose 3 mg/kg, route intravenous; details: in vivo
Method in brief: (§2)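 Fasted cynomolgus monkeys (n = 4) received [14C]-labelled drug at 3 mg/kg, iv via saphenous vein (191 µCi/kg) or orally by stomach catheter (156.5 µCi/kg). Urine, feces and water cage-wash were collected to 336 h. Samples were counted by liquid scintillation; feces were homogenized in 4-fold water. Results are % of dose, mean ± S.D.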

Plasma = assay: Drug metabolism in po dosed monkey plasma by LC-MS/MS method; details: cynomolgus monkey, in vivo
[5] = Drug metabolism in F344 rat feces assessed as N-acetylated 1,4-dideoxy-1,4-imino-D-arabinitol formation by LC-MS/MS method; assay type: ADME, tissue-based
[6] = Drug metabolism in anaerobic culture broth of F344 rat cecal content assessed as 1,4-dideoxy-1,4-imino-D-arabinitol formation at 63.5 uCi/ml after 24 hrs at 35 degC by LC-MS/MS method; assay type: ADME
Cynomolgus monkey = assay: Drug excretion in cynomolgus monkey assessed as drug level found during cage washing at 3 mg/kg, iv administered as single dose after 0 to 336 hrs by scintillation counting method; assay type: ADME, organism-based, Macaca fascicularis; set-up: dose 3 mg/kg, route intravenous; details: in vivo; method in brief: as §2
[7] = Ratio of drug level in blood to plasma in cynomolgus monkey after 5 mins; assay type: ADME, Macaca fascicularis
[8] = Drug metabolism in monkey liver S9 fractions at 0.42 uCi/ml assessed as metabolite formation in presence of NADPH after 1 hr at 37 degC by LC-MS/MS method; assay type: ADME, subcellular, Macaca mulatta, Liver S9 fraction; details: rhesus monkey, s9, 1 h
Rattus norvegicus = assay: Total drug excretion in F344 rat at 1 mg/kg, po administered as single dose after 0 to 48 hrs by scintillation counting method; assay type: ADME, organism-based; set-up: dose 1 mg/kg, route oral; details: in vivo
Method in brief: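 Fasted F344 rats (n = 4) received [14C]-labelled drug at 1 mg/kg (41.9 µCi/kg), iv via tail vein or oral. They were housed in metabolic cages. Urine and feces were collected to 168 h, and expired CO2 was trapped in 2-aminoethanol/2-methoxyethanol to 48 h. Radioactivity was counted by liquid scintillation, feces after homogenization. Results are % of dose.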

[9] = Drug excretion in F344 rat urine at 1 mg/kg, iv administered as single dose after 0 to 168 hrs by scintillation counting method; assay type: ADME, organism-based; set-up: dose 1 mg/kg, route intravenous; details: in vivo; method in brief: as §1
[10] = Half life in cynomolgus monkey at 10 mg/kg, iv administered as single dose by LC-MS/MS method; assay type: ADME, organism-based, Macaca fascicularis; set-up: dose 10 mg/kg, route intravenous; details: in vivo
Method in brief: (§3)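 Male F344 rats (146–185 g) and male cynomolgus monkeys (3.48–4.29 kg), n = 4 each, fasted overnight, received single iv or oral doses of 0.3, 1.0, 3.0 or 10.0 mg/kg. Monkeys had 2-week washouts between doses. Plasma was sampled to 48 h and assayed by LC-MS/MS with deuterated internal standard. Noncompartmental analysis: tmax observed; t1/2 by regression on ≥3 terminal log points; Vss = dose·AUMC/(AUC0–inf)²; Foral = oral/iv AUC0–inf at the same dose.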

[11] = Cmax in cynomolgus monkey at 10 mg/kg, po administered as single dose by LC-MS/MS method; assay type: ADME, organism-based, Macaca fascicularis; set-up: dose 10 mg/kg, route oral; details: in vivo
Method in brief: (§4)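 Fasted male F344 rats (146–185 g) and cynomolgus monkeys (3.48–4.29 kg), n = 4 each, received a single oral dose; monkeys had 2-week washouts. Plasma sampled up to 48 h, stored at […], assayed by LC-MS/MS with a deuterated internal standard. Cmax taken from observed data by noncompartmental analysis; mean ± S.D. (n = 3 or 4).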

[12] = AUClast in cynomolgus monkey at 0.3 mg/kg, po administered as single dose by LC-MS/MS method; assay type: ADME, organism-based, Macaca fascicularis; set-up: dose 0.3 mg/kg, route oral, time 0 - last; details: plasma
Method in brief: (§5)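 Fasted male F344 rats (146–185 g) or male cynomolgus monkeys (3.48–4.29 kg), n = 4 per dose, given single iv or oral dose of 0.3, 1.0, 3.0 or 10.0 mg/kg; monkeys dosed with 2-week washouts. Blood sampled to 48 h; plasma stored frozen. LC-MS/MS with deuterated internal standard. Noncompartmental analysis: AUClast by trapezoidal rule; AUC0–inf = AUClast + Ctz/terminal rate constant; mean ± S.D.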

[13] = AUC (0 to infinity) in cynomolgus monkey at 10 mg/kg, po administered as single dose by LC-MS/MS method; assay type: ADME, organism-based, Macaca fascicularis; set-up: time infinity, dose 10 mg/kg, route oral; details: plasma; method in brief: as §5
[14] = Oral bioavailability in F344 rat at 10 mg/kg administered as single dose by LC-MS/MS method; assay type: ADME, organism-based; details: in vivo; method in brief: as §3
[15] = AUC (0 to infinity) in F344 rat at 3 mg/kg, iv administered as single dose by LC-MS/MS method; assay type: ADME, organism-based; set-up: time infinity, dose 3 mg/kg, route intravenous; details: plasma; method in brief: as §5
[16] = Volume of distribution at steady state in cynomolgus monkey at 3 mg/kg, iv administered as single dose by LC-MS/MS method; assay type: ADME, organism-based, Macaca fascicularis; set-up: dose 3 mg/kg, route intravenous; details: in vivo, read-out: Vdss; method in brief: as §3
[17] = Cmax in F344 rat at 0.3 mg/kg, po administered as single dose by LC-MS/MS method; assay type: ADME, organism-based; set-up: dose 0.3 mg/kg, route oral; details: in vivo; method in brief: as §4
[18] = Oral bioavailability in cynomolgus monkey at 1 mg/kg administered as single dose by LC-MS/MS method; assay type: ADME, organism-based, Macaca fascicularis; details: in vivo; method in brief: as §3
[19] = Half life in cynomolgus monkey at 0.3 mg/kg, iv administered as single dose by LC-MS/MS method; assay type: ADME, organism-based, Macaca fascicularis; set-up: dose 0.3 mg/kg, route intravenous; details: in vivo; method in brief: as §3
[20] = AUClast in cynomolgus monkey at 10 mg/kg, po administered as single dose by LC-MS/MS method; assay type: ADME, organism-based, Macaca fascicularis; set-up: time 0 - last, dose 10 mg/kg, route oral; details: plasma; method in brief: as §5
[21] = Half life in cynomolgus monkey at 10 mg/kg, po administered as single dose by LC-MS/MS method; assay type: ADME, organism-based, Macaca fascicularis; set-up: dose 10 mg/kg, route oral; details: in vivo; method in brief: as §3
[22] = Cmax in cynomolgus monkey at 0.3 mg/kg, po administered as single dose by LC-MS/MS method; assay type: ADME, organism-based, Macaca fascicularis; set-up: dose 0.3 mg/kg, route oral; details: in vivo; method in brief: as §4

Drug excretion [1]: 15.32% | Drug excretion [2]: 0.59% | Drug excretion [3]: 1.4% | Drug excretion [4]: 0.66% | Drug metabolism (Plasma): metabolite_not_detected | Drug metabolism [5]: metabolite_detected | Drug metabolism [6]: metabolite_detected | Drug excretion (Cynomolgus monkey): 14.5% | blood plasma ratio at 5 min [7]: 0.595 | Drug metabolism [8]: metabolite_not_detected | Drug excretion (Rattus norvegicus): 93.26% | Drug excretion [9]: 77.21%
Compound: C[C@H]1O[C@@H](O[C@H]2[C@H](O)[C@@H](O)[C@@H](O[14C@H]3[14C@H](O)[14CH2]N[14C@@H]3[14CH2]O)O[C@@H]2CO)[C@H](O)[C@@H](O)[C@@H]1O

half-life [10]: 30 h | Cmax [11]: 152 ng/mL | AUC(0-t) [12]: 15 ng·h/mL | AUC(0-inf) [13]: 894 ng·h/mL | bioavailability [14]: 2.03% | AUC(0-inf) [15]: 18800 ng·h/mL | Vd [16]: 0.262 L/kg | Cmax [17]: 16.2 ng/mL | bioavailability [18]: 0.983% | half-life [19]: 2.51 h | AUC(0-t) [20]: 869 ng·h/mL | half-life [21]: 12.6 h | Cmax [22]: 5.23 ng/mL
Compound: C[C@H]1O[C@@H](O[C@H]2[C@H](O)[C@@H](O)[C@@H](O[C@H]3[C@H](O)CN[C@@H]3CO)O[C@@H]2CO)[C@H](O)[C@@H](O)[C@@H]1O
